Test results from ChEMBL document CHEMBL3244343, “7-(Aminoethyl) ether and thioether of daunomycinone” (1979).

Key:
L1210 [1] = experiment: Inhibition of DNA synthesis in mouse L1210 cells assessed as inhibition of [3H]thymidine incorporation; format: functional; details: read-out: ED50 (the source's name)
Summary of the method: (§1)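 L1210 leukemia cells in culture. Incorporation of [3H]thymidine (DNA) or [3H]uridine (RNA) was measured, and the dose giving 50% inhibition (ED50) was reported. Follows a previously described procedure, with 1% Me2SO added for some compounds.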

[2] = Binding affinity to DNA (unknown origin) assessed as DNA interaction by measuring change in melting temperature
Summary of the method: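 Thermal denaturation (melting temperature) shift of DNA in solution, read as ΔTm in °C. Buffer was 0.010 M phosphate, pH 7.0, with 10^-5 M EDTA plus 5% Me2SO to solubilize the compounds. Other steps followed a previously described method.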

L1210 [3] = experiment: Inhibition of RNA synthesis in mouse L1210 cells assessed as inhibition of [3H]uridine incorporation; format: functional; details: read-out: ED50 (the source's name); summary of the method: as §1
P388 [4] = experiment: Antitumor activity against mouse P388 cells allografted in mouse assessed as increase in survival time at 200 mg/kg, po q4d administered on days 5, 9 and 13 relative to control; format: functional
Summary of the method: (§2)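 P388 leukemia cells were injected ip into mice on day 0, and the tumor was allowed to advance before dosing on days 5, 9 and 13. Read-out is the survival time of treated relative to control mice (T/C, %), with ≥125% required for activity. Each value comes from a single test.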

P388 [5] = experiment: Antitumor activity against mouse P388 cells allografted in mouse assessed as increase in survival time at 50 mg/kg, po q4d administered on days 5, 9 and 13 relative to control; format: functional; summary of the method: as §2
P388 [6] = experiment: Antitumor activity against mouse P388 cells allografted in mouse assessed as increase in survival time at 0.78 mg/kg, po qd administered from day 1 to day 9 relative to control; format: functional
P388 [7] = experiment: Antitumor activity against mouse P388 cells allografted in mouse assessed as increase in survival time at 2 mg/kg, po q4d administered on days 5, 9 and 13 relative to control; format: functional; summary of the method: as §2
P388 [8] = experiment: Antitumor activity against mouse P388 cells allografted in mouse assessed as increase in survival time at 1 mg/kg, po q4d administered on days 5, 9 and 13 relative to control; format: functional; summary of the method: as §2
P388 [9] = experiment: Antitumor activity against mouse P388 cells allografted in mouse assessed as increase in survival time at 6.25 mg/kg, po qd administered from day 1 to day 9 relative to control; format: functional

| SMILES | EC50 (L1210 [1]) | ΔTm [2] | EC50 (L1210 [3]) | T/C (P388 [4]) | T/C (P388 [5]) | T/C (P388 [6]) | T/C (P388 [7]) | T/C (P388 [8]) | T/C (P388 [9]) |
| --- | --- | --- | --- | --- | --- | --- | --- | --- | --- |
| COc1cccc2c1C(=O)c1c(O)c3c(c(O)c1C2=O)C[C@@](O)(C(C)=O)C[C@@H]3SCCN.Cl | 6000 nM | 6.3 °C | 4000 nM | 109% | – | – | – | – | – |
| COc1cccc2c1C(=O)c1c(O)c3c(c(O)c1C2=O)C[C@@](O)(C(C)=O)C[C@@H]3OCCN.Cl | 2000 nM | 8.2 °C | 1000 nM | – | 112% | – | – | – | – |
| COc1cccc2c1C(=O)c1c(O)c3c(c(O)c1C2=O)C[C@@](O)(C(C)=O)C[C@@H]3O[C@H]1C[C@H](N)[C@H](O)[C@H](C)O1.Cl [DAUNORUBICIN HYDROCHLORIDE] | 400 nM | 11.2 °C | 300 nM | – | – | 160% | 133% | – | – |
| COc1cccc2c1C(=O)c1c(O)c3c(c(O)c1C2=O)C[C@@](O)(C(=O)CO)C[C@@H]3O[C@H]1C[C@H](N)[C@H](O)[C@H](C)O1 [DOXORUBICIN] | 2000 nM | 13.6 °C | 700 nM | – | – | 197% | – | 130% | – |
| COc1cccc2c1C(=O)c1c(O)c3c(c(O)c1C2=O)C[C@@](O)(C(C)=O)C[C@@H]3OC(=O)CCN.Cl | 8000 nM | 1 °C | 6000 nM | – | 116% | – | – | – | 126% |
